Results as given in PMC3415686 (Bioorganic & medicinal chemistry letters, 2012).

Experiments:
[1] = Pharmacokinetics following oral and intravenous delivery; assay type: in vivo, rats; settings: rat
Procedure, shortened: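 Rats were dosed with the test compound orally and intravenously; the oral dose was 2 mg/kg. Serum drug levels were followed to derive oral bioavailability (%F), half-life, Cmax and clearance.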

[2] = target: wt Bcr-Abl-Ba/F3 (Homo sapiens, UniProt P00519+P11274); test: Cellular antiproliferative activity on wt Bcr-Abl-Ba/F3; assay type: cell-based, murine; settings: for antiproliferative activity against wild-type Bcr-Abl (in words): Ba/F3 cells transformed with Bcr-Abl
Procedure, shortened: (§1)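 Murine pre-B Ba/F3 cells transformed with the Bcr-Abl oncogene were used for cellular Bcr-Abl inhibition. Transformed cells grow without interleukin-3 (IL-3). Untransformed parental Ba/F3 cells proliferate only when IL-3 is present.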

[3] = test system: wt-Ba/F3; test: Cytotoxicity on wt; assay type: cell-based, murine
Procedure, shortened: as §1

[4] = target: Bcr-Abl-T315I-Ba/F3 (Homo sapiens, UniProt P00519+P11274, T315I); test: Cellular antiproliferative activity on mutant Bcr-Abl-T315I-Ba/F3; assay type: cell-based, murine
Procedure, shortened: as §1

[5] = test system: panel of 353 kinases; test: KINOMEscan kinase selectivity profiling; assay type: binding; settings: 10 μM
Procedure, shortened: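 KINOMEscan competition binding screen with the test compound at 10 μM against 353 kinases. Hits were kinases with an Ambit score below 10% of the DMSO control. S(10) is the number of kinases scoring below ten divided by the total number of kinases tested at that concentration.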

With `CCN1CCN(Cc2ccc(NC(=O)c3cccc(-c4ccc5nc(NC(=O)C6CC6)sc5n4)c3)cc2C(F)(F)F)CC1` [Compound 22] the “AUC (%extrapolated)” value ([1]; IV 1 mg/kg) was 35.3%, the “AUC (%extrapolated)” value ([1]; PO 2 mg/kg) was 35% and the Tmax ([1]; serum, iv, 1 mg/kg) was 4.8 min. The clearance ([1]; serum, iv, 1 mg/kg) was 13 mL/min/kg, the Tmax ([1]; serum, po, 2 mg/kg) was 162 min and the EC50 ([2]; read-out: Cellular antiproliferative activity (EC50, μM) Bcr-Abl (wt), wt Bcr-Abl-Ba/F3) was 0.098 µM. For the same compound, the “decrease in cytotoxicity against parental Ba/F3 cells relative to 11” value ([3]; relative to 11) was 3 fold, the “improvement in cellular antiproliferative activity relative to 11 against T315I-Bcr-Abl” value ([4]; relative to 11) was roughly 6 fold and the “S(10) score (kinases inhibited below a score of ten / total kinases tested)” value [5] was 0.10.

With `O=C(Nc1ccc(N2CCNCC2)c(C(F)(F)F)c1)c1cccc(-c2ccc3nc(NC(=O)C4CC4)sc3n2)c1` [Compound 24] the “loss of cellular activity relative to 22” value ([2]; relative to 22, cell line not given) was “approximately 10 fold”.

With `Cc1cn(-c2cc(NC(=O)Nc3cccc(-c4ccc5nc(NC(=O)C6CC6)sc5n4)c3)cc(C(F)(F)F)c2)cn1` [Compound 33] the “reduction in cellular activity against T315I-Bcr-Abl compared to 22” value ([4]; compared to 22) was roughly 4 fold.

For `Cc1cn(-c2cc(NC(=O)c3cccc(-c4ccc5nc(NC(=O)C6CC6)sc5n4)c3)cc(C(F)(F)F)c2)cn1` [Compound 26], the “AUC (%extrapolated)” value ([1]; IV 1 mg/kg) was 8.7%, the “AUC (%extrapolated)” value ([1]; PO 2 mg/kg) was 21% and the Tmax ([1]; serum, iv, 1 mg/kg) was 8.4 min. The Tmax ([1]; serum, po, 2 mg/kg) was 66 min and the “S(10) score (kinases inhibited below a score of ten / total kinases tested)” value [5] was 0.36.

In the case of `CCN1CCN(Cc2ccc(NC(=O)Nc3cccc(-c4ccc5nc(NC(=O)C6CC6)sc5n4)c3)cc2C(F)(F)F)CC1` [Compound 32], the “improved activity on wild-type Bcr-Abl (urea linkage)” value ([2]; urea linkage in place of amide) is reported as 5–10 fold, the “increased cytotoxicity towards parental Ba/F3 cells (urea linkage)” value ([3]; urea linkage in place of amide) is reported as “approximately 5 fold” and the “improved activity on T315I Bcr-Abl (urea linkage)” value ([4]; urea linkage in place of amide) is reported as 5–10 fold.

For `Nc1nc2ccc(-c3cccc(C(=O)Nc4cccc(C(F)(F)F)c4)c3)nc2s1` [Compound 9a], the “antiproliferative activity against wild-type Bcr-Abl (in words)” value [2] was “did not display antiproliferative activity” and the “antiproliferative activity against T315I-Bcr-Abl (in words)” value ([4]; Ba/F3 cells transformed with T315I-Bcr-Abl) was “did not display antiproliferative activity”.

In the case of `CCN1CCN(Cc2ccc(NC(=O)c3ccc(C)c(-c4ccc5nc(NC(=O)C6CC6)sc5n4)c3)cc2C(F)(F)F)CC1` [Compound 27], the “antiproliferative activity against wild-type Bcr-Abl (in words)” value [2] is reported as “exceptionally potent”.
